According to ChEMBL document CHEMBL1154183, “Structure-based optimization of potent and selective inhibitors of the tyrosine kinase erythropoietin producing human hepatocellular carcinoma receptor B4 (EphB4)” (J Med Chem, 2009):
pIC50: −log10 of the molar value.

Experiments:
[1] = Inhibition of AMPK assessed as remaining enzyme activity at 3 uM relative to DMSO
Summary of the method: (§1)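 Panel assay run robotically at room temperature for 30 min with 10 mM magnesium acetate and [γ-33P]ATP (800 cpm/pmol) at 5, 20 or 50 μM, chosen per kinase to be at or below its ATP Km. Reactions were started with MgATP, stopped with orthophosphoric acid and spotted on P81 filters. Activity is the mean of duplicates at a single inhibitor concentration, as % of DMSO control.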

[2] = target: Insulin receptor (Homo sapiens) (UniProt P06213); assay: Inhibition of histidine-tagged IR assessed as remaining enzyme activity at 3 uM relative to DMSO
[3] = target: Mitogen-activated protein kinase 12 (Homo sapiens) (UniProt P53778); assay: Inhibition of p38-gamma assessed as remaining enzyme activity at 3 uM relative to DMSO
[4] = target: Serine/threonine-protein kinase 26 (Homo sapiens) (UniProt Q9P289); assay: Inhibition of MST4 assessed as remaining enzyme activity at 3 uM relative to DMSO
Summary of the method: (§2)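 Radiometric kinase assay run robotically at room temperature for 30 min. Contained 10 mM magnesium acetate and [γ-33P]ATP (800 cpm/pmol) at 5, 20 or 50 μM, chosen per kinase to be at or below its ATP Km. Reactions were started with MgATP, stopped with orthophosphoric acid and spotted onto P81 filters. Result is mean % activity of duplicates at one inhibitor concentration versus DMSO control.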

[5] = target: Ribosomal protein S6 kinase beta-1 (Homo sapiens) (UniProt P23443); assay: Inhibition of S6K1 assessed as remaining enzyme activity at 3 uM relative to DMSO
[6] = target: Receptor tyrosine-protein kinase erbB-4 (Homo sapiens) (UniProt Q15303); assay: Inhibition of HER4 assessed as remaining enzyme activity at 3 uM relative to DMSO
Summary of the method: (§3)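 Dundee kinase panel, radiometric: [γ-33P]ATP (800 cpm/pmol) at 5, 20 or 50 μM, at or below each kinase's ATP Km; 10 mM magnesium acetate; robotic, room temperature, 30 min. Reactions started with MgATP, stopped with orthophosphoric acid, spotted onto P81 filters. Inhibitor tested at a single concentration; mean % activity of duplicates relative to DMSO control.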

[7] = target: Dual specificity protein kinase TTK (Homo sapiens) (UniProt P33981); assay: Inhibition of TTK assessed as remaining enzyme activity at 3 uM relative to DMSO
[8] = target: Serine/threonine-protein kinase D1 (Homo sapiens) (UniProt Q15139); assay: Inhibition of PKD1 assessed as remaining enzyme activity at 3 uM relative to DMSO
[9] = target: SRSF protein kinase 1 (Homo sapiens) (UniProt Q96SB4); assay: Inhibition of SRPK1 assessed as remaining enzyme activity at 3 uM relative to DMSO
[10] = target: Serine/threonine-protein kinase Chk2 (Homo sapiens) (UniProt O96017); assay: Inhibition of CHK2 assessed as remaining enzyme activity at 1 uM relative to DMSO; summary of the method: as §3
[11] = target: Proto-oncogene tyrosine-protein kinase Src (Homo sapiens) (UniProt P12931); assay: Inhibition of Src assessed as remaining enzyme activity at 1 uM relative to DMSO
[12] = tested on: eIF-2-alpha kinase GCN2 (Homo sapiens), Q9P2K8 [S808G]; assay: Binding affinity to GCN2 kinase domain 2 S808G mutant assessed as percentage of kinase remaining bound to the bead at 1 uM by T7 phage display based binding assay
Summary of the method: (§4)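 Competition binding assay run by a contract lab. Each kinase was expressed as a fusion to T7 phage, full-length for small kinases and catalytic domain for large ones. Phage were mixed with an immobilized known kinase inhibitor on streptavidin magnetic beads and with test compound at a single 1 μM. Kinase/phage still bound to the beads was quantified by qPCR and expressed as % of DMSO control.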

[13] = target: Mitogen-activated protein kinase 9 (Homo sapiens) (UniProt P45984); assay: Inhibition of JNK2 assessed as remaining enzyme activity at 1 uM relative to DMSO; summary of the method: as §3
[14] = target: Serine/threonine-protein kinase BRSK2 (Homo sapiens) (UniProt Q8IWQ3); assay: Inhibition of BRSK2 assessed as remaining enzyme activity at 1 uM relative to DMSO; summary of the method: as §1
[15] = target: Mitogen-activated protein kinase 15 (Homo sapiens) (UniProt Q8TD08); assay: Inhibition of ERK8 assessed as remaining enzyme activity at 1 uM relative to DMSO; summary of the method: as §3
[16] = target: Serine/threonine-protein kinase 32A (Homo sapiens) (UniProt Q8WU08); assay: Binding affinity to YANK1 assessed as percentage of kinase remaining bound to the bead at 1 uM by T7 phage display based binding assay; summary of the method: as §4
[17] = target: Serine/threonine-protein kinase 32B (Homo sapiens) (UniProt Q9NY57); assay: Binding affinity to YANK2 assessed as percentage of kinase remaining bound to the bead at 1 uM by T7 phage display based binding assay; summary of the method: as §4
[18] = target: Ephrin type-A receptor 8 (Homo sapiens, UniProt P29322); assay: Inhibition of EphA8 by [gamma33-P]ATP based assay
[19] = target: Vascular endothelial growth factor receptor 2 (Homo sapiens) (UniProt P35968); assay: Binding affinity to VEGFR2 assessed as percentage of kinase remaining bound to the bead at 1 uM by T7 phage display based binding assay
Summary of the method: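 Kinases expressed as T7 phage fusions (full-length for small kinases, catalytic domain for large). Phage mixed with an immobilized known kinase inhibitor on streptavidin magnetic beads plus test compound at a single 1 μM concentration. Ligand displacement from the ATP site was read by quantitative PCR as % kinase/phage still bead-bound versus DMSO control. Human kinases.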

[20] = target: RAC-beta serine/threonine-protein kinase (Homo sapiens) (UniProt P31751); assay: Inhibition of PKBbeta assessed as remaining enzyme activity at 1 uM relative to DMSO; summary of the method: as §2
[21] = target: ALK tyrosine kinase receptor (Homo sapiens) (UniProt Q9UM73); assay: Binding affinity to ALK assessed as percentage of kinase remaining bound to the bead at 1 uM by T7 phage display based binding assay; summary of the method: as §4
[22] = target: Inhibitor of nuclear factor kappa-B kinase subunit epsilon (Homo sapiens) (UniProt Q14164); assay: Inhibition of IKKepsilon assessed as remaining enzyme activity at 1 uM relative to DMSO; summary of the method: as §3
[23] = target: RAC-alpha serine/threonine-protein kinase (Homo sapiens) (UniProt P31749); assay: Inhibition of PKBalpha assessed as remaining enzyme activity at 1 uM relative to DMSO; summary of the method: as §2
[24] = target: Eukaryotic elongation factor 2 kinase (Homo sapiens) (UniProt O00418); assay: Inhibition of EF2K assessed as remaining enzyme activity at 1 uM relative to DMSO
Summary of the method: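 Radiometric kinase assay run robotically at room temperature for 30 min, linear in time and enzyme. Conditions: 10 mM magnesium acetate, [γ-33P]ATP (800 cpm/pmol) at 5, 20 or 50 μM per kinase, at or below its ATP Km. Started with MgATP and stopped with orthophosphoric acid, then spotted on P81 filters. Reported as mean % activity of duplicates versus DMSO controls.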

[25] = target: Cytoplasmic tyrosine-protein kinase BMX (Homo sapiens) (UniProt P51813); assay: Binding affinity to BMX assessed as percentage of kinase remaining bound to the bead at 1 uM by T7 phage display based binding assay; summary of the method: as §4
Sequence of Cytoplasmic tyrosine-protein kinase BMX (Homo sapiens) (P51813 whole entry): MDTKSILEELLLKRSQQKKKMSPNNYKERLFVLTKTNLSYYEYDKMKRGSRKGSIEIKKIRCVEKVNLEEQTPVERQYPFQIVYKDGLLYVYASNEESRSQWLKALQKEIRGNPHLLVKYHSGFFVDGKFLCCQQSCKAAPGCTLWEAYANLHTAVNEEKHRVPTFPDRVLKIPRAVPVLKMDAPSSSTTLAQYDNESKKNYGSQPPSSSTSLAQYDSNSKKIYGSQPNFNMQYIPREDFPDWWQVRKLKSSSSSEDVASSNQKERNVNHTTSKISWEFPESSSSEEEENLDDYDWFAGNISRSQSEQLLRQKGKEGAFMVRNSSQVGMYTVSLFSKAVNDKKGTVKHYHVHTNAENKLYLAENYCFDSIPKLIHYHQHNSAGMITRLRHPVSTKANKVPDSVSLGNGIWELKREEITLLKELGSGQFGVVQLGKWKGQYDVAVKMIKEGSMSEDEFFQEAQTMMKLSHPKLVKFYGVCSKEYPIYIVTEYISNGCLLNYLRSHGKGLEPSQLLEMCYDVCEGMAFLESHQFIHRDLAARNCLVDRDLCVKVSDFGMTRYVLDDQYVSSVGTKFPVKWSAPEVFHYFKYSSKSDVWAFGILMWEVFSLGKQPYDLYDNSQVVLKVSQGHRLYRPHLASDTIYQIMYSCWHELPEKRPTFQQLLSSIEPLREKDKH

Sequence of Insulin receptor (Homo sapiens) (P06213 28-758 limits assumed): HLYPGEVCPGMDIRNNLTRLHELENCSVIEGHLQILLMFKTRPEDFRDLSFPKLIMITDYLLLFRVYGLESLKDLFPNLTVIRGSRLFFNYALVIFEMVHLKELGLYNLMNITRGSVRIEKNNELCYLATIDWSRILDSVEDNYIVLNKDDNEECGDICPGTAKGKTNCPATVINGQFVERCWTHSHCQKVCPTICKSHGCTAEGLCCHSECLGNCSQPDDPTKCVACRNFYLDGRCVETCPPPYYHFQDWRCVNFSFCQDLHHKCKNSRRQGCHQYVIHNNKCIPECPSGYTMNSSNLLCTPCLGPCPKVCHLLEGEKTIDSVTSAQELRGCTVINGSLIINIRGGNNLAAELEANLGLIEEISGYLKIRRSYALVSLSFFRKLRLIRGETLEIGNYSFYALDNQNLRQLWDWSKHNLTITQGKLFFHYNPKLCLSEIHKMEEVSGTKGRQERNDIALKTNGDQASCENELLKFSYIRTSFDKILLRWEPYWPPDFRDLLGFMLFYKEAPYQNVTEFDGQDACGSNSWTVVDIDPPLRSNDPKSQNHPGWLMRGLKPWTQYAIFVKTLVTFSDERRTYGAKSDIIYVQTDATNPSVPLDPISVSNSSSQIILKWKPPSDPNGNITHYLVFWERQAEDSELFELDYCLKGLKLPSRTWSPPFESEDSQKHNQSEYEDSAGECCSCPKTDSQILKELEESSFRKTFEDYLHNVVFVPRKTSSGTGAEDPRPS
Sequence of Insulin receptor (Homo sapiens) (P06213 763-1382 limits assumed): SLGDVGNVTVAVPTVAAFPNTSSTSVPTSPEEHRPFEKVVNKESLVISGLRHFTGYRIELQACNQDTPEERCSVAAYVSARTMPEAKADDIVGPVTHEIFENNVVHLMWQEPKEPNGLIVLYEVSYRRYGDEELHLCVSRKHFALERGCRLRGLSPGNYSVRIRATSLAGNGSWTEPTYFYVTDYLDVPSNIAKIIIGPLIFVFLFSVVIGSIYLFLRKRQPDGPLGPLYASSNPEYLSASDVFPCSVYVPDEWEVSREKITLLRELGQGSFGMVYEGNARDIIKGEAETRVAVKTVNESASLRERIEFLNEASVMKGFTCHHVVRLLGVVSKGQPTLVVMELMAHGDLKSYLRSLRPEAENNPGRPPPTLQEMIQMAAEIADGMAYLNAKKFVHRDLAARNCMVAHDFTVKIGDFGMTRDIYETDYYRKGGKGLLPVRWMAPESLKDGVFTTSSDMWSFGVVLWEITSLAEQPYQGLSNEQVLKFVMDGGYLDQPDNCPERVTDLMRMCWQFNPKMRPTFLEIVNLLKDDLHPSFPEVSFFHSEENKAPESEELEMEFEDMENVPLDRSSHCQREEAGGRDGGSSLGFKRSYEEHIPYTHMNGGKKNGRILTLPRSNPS
Sequence of Serine/threonine-protein kinase 32A (Homo sapiens) (Q8WU08 whole entry): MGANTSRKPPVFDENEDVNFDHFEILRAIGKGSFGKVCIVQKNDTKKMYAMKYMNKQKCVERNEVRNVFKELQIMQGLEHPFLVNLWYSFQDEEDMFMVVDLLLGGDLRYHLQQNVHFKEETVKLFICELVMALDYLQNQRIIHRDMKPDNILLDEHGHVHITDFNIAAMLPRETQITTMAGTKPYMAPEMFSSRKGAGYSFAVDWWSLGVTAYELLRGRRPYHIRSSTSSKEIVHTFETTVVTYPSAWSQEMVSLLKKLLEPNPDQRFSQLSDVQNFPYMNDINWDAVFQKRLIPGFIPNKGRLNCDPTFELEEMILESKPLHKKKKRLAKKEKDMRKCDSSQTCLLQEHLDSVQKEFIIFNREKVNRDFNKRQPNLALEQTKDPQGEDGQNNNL
Sequence of Serine/threonine-protein kinase 26 (Homo sapiens) (Q9P289 2-416 limits assumed): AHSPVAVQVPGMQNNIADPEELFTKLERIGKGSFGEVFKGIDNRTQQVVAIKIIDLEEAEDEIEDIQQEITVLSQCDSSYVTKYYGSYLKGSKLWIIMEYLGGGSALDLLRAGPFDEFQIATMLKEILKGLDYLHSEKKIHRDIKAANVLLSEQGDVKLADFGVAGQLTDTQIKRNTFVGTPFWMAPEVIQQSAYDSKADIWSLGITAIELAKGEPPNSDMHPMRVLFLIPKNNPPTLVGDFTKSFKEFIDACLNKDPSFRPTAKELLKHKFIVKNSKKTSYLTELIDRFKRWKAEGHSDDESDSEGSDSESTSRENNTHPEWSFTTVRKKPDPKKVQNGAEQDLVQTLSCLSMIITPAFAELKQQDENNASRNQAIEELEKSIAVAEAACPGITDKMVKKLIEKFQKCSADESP
Sequence of Eukaryotic elongation factor 2 kinase (Homo sapiens) (O00418 whole entry): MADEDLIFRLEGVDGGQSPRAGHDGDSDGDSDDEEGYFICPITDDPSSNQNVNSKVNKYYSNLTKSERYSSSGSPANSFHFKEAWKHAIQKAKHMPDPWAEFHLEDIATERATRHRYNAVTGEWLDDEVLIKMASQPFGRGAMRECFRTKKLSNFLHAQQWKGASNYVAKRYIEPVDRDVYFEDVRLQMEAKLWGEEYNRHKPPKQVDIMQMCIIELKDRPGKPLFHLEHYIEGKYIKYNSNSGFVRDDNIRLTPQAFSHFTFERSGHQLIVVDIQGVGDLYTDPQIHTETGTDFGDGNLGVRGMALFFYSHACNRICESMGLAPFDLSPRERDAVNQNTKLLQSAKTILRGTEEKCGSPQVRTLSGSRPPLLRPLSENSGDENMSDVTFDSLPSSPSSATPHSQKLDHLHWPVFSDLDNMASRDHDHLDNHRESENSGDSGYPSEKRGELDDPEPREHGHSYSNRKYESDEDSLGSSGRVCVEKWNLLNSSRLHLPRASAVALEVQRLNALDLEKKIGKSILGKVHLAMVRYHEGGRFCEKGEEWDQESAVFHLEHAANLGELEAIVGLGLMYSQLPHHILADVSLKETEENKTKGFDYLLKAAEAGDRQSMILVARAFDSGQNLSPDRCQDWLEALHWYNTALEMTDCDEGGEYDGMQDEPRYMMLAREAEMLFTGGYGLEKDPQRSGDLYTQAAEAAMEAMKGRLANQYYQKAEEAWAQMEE
Sequence of Mitogen-activated protein kinase 15 (Homo sapiens) (Q8TD08 whole entry): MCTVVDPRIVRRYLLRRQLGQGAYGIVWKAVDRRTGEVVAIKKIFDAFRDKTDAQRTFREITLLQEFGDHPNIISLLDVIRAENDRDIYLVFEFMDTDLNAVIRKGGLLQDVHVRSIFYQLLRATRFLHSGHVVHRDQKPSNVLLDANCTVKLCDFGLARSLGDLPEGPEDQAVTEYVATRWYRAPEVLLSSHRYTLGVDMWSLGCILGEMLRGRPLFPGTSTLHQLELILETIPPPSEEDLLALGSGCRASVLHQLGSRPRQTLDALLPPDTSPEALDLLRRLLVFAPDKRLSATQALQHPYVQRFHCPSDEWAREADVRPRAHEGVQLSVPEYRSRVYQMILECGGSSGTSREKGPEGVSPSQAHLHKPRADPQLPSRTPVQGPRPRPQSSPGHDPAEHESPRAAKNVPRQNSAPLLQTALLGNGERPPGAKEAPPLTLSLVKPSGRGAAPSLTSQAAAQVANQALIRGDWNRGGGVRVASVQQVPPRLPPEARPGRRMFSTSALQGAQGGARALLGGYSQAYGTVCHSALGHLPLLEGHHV
Sequence of Mitogen-activated protein kinase 9 (Homo sapiens) (P45984 whole entry, looked up): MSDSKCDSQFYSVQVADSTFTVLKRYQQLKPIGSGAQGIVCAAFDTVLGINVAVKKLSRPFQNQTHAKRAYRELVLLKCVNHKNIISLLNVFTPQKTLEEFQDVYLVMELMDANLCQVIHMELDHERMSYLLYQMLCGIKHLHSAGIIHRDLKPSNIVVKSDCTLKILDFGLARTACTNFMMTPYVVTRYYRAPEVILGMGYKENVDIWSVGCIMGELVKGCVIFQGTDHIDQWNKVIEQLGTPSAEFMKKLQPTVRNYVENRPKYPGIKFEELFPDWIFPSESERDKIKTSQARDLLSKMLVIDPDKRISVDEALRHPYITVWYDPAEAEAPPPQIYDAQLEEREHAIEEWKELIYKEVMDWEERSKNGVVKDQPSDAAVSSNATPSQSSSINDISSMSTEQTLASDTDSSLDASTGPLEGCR
Sequence of Mitogen-activated protein kinase 12 (Homo sapiens) (P53778 whole entry): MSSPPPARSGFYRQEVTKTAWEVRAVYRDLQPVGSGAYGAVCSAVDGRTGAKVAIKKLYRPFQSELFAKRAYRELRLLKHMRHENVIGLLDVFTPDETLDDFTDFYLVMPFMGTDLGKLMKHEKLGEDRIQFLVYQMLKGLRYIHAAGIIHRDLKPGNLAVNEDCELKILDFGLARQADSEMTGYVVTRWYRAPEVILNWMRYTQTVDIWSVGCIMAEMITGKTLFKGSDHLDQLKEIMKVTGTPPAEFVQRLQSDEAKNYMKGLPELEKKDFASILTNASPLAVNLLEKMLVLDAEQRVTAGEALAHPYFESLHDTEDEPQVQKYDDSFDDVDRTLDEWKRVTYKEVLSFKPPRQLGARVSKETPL

In the case of `COc1ccccc1-n1c(-c2ccccc2C)cn2c3c(=O)[nH]c(=O)n(C)c3nc12`, the Activity [1] was 92%, the Activity [2] was 103% and the Activity [3] was 92%. For the same molecule, the Activity [4] was 83%, the Activity [5] was 98% and the Activity [6] was 45%. It also gave an Activity [7] of 99%, an Activity [8] of 100% and an Activity [9] of 78%.

`COc1ccccc1-n1c(-c2cc(O)ccc2C)cn2c3c(=O)[nH]c(=O)n(C)c3nc12` showed an Activity [10] of 90%, an Activity [11] of 9% and an Activity [12] of 100%. It also gave an Activity [13] of 94%, an Activity [14] of 82% and an Activity [15] of 97%. It also gave an Activity [16] of 80%, an Activity [17] of 89% and a pIC50 [18] of 8.35. For the same molecule, the Activity [19] was 96%, the Activity [20] was 104% and the Activity [21] was 99%. The Activity [22] was 85%, the Activity [23] was 98% and the Activity [24] was 96%. For the same molecule, the Activity [25] was 55%.
